Data on three compounds can be found in article PMC9096626 (RSC Advances, 2022).

Experiment [1] in a line: iEDDA cycloaddition kinetics with TCO-OH. The note with it: water : DMSO (4 : 1), 37 °C. In outline: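 Pseudo-first-order runs at 37 °C used varied TCO-OH concentrations at 10- to 50-fold excess over the tetrazine amino acid. Full spectra (700–200 nm) were followed by time-resolved UV-Vis and fitted as single-step kinetics to give kobs. Second-order rate constants came from the slope of kobs against [TCO-OH].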

Experiment [2] concerns Somatostatin receptor type 2 (SSTR2). As to conditions: statement in words; cited from earlier work.

`Cl.N[C@@H](CC1=CCC(O)(c2nncnn2)C=C1)C(=O)O` (stereo partly drawn) [4a]: the “iEDDA cycloaddition rate relative to methyl analogue 4b” value in experiment [1] was 14 times.

On to `Cl.N[C@@H](Cc1ccc(Oc2nnc(-c3ccccc3)nn2)cc1)C(=O)O` [4c], for which the “iEDDA cycloaddition rate relative to methyl analogue 4b” value in experiment [1] was “three times faster than 4b”.

For octreotide, the “affinity for Somatostatin receptor type 2 (SSTR2)” value in experiment [2] is on record as “high affinity”.
